Common to all, as to assay type: cell-based
Experiment [1] has as its target T1, P-selectin (Homo sapiens, UniProt P16109).
T1 sequence (P16109 whole entry): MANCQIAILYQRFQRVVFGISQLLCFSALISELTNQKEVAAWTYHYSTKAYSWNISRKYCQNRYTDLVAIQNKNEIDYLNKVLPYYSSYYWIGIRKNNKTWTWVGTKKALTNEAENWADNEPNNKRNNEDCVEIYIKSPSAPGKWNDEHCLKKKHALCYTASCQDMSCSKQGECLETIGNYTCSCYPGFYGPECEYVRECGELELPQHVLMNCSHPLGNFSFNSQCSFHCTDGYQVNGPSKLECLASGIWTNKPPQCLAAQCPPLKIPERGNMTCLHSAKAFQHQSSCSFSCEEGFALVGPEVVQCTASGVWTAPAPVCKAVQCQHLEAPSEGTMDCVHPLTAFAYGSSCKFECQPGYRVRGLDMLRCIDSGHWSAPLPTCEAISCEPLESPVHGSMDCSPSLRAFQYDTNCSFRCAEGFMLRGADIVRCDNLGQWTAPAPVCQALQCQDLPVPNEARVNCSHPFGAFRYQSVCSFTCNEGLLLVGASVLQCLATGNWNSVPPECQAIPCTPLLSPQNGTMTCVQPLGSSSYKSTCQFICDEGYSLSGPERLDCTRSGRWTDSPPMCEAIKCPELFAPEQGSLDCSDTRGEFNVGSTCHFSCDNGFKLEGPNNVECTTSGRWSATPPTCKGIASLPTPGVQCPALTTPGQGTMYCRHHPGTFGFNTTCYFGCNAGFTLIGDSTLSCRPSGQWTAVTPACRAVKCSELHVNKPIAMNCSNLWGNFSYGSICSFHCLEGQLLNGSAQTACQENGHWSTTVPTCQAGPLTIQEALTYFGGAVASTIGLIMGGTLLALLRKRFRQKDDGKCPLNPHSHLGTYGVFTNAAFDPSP
Briefly: Inhibition of HL-60 cell adhesion to recombinant human Selectin P. The method, boiled down: (§1)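 Recombinant human E- or P-selectin was coated in DPBS at 3 µg/mL (150 ng per well) for 3 h and blocked 1 h with DPBS/1% BSA. Inhibitor, diluted from 10 mM DPBS stock into Hanks'/20 mM Hepes pH 7.2–7.4/0.2% glucose/1% BSA, was added with 10^5 HL-60 cells for 15 min at room temperature, then washed with CaCl2-containing buffer. Bound cells were lysed and myeloperoxidase was read with o-phenylenediamine/H2O2 for 1 h at A492. Percent inhibition is relative to the no-inhibitor control.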

Experiment [2] deals with T2, E-selectin (Homo sapiens) (UniProt P16581).
T2 sequence (whole entry): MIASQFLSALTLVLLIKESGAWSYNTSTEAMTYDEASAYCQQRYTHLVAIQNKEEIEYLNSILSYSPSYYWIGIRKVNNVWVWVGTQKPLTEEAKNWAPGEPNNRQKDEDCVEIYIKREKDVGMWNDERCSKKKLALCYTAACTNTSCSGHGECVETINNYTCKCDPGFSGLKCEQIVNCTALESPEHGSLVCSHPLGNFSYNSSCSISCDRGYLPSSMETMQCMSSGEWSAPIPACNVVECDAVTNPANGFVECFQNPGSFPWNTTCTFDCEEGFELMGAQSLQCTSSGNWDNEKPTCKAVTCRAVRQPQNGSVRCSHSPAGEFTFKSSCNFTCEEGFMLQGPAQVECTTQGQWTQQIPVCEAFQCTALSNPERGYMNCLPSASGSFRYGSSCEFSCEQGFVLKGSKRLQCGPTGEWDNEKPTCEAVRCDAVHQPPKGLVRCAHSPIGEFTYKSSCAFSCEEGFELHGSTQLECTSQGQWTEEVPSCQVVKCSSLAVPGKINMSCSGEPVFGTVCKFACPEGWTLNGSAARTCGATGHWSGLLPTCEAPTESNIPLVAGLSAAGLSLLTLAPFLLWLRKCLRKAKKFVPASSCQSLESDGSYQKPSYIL
Briefly: Inhibition of HL-60 cell adhesion to recombinant human Selectin E at 50 mM. A digest of the protocol: as §1

A further experiment concerns the target T3, E-selectin (Homo sapiens, UniProt P16581).
T3 sequence (P16581 whole entry): T2 sequence (whole entry)
Briefly: Inhibition of HL-60 cell adhesion to recombinant human Selectin E. A digest of the protocol:
as §1

For experiment [3], the target named is T4, P-selectin (Homo sapiens) (UniProt P16109).
T4 sequence (whole entry): T1 sequence (P16109 whole entry)
Kind of experiment: Inhibition of HL-60 cell adhesion to recombinant human Selectin P at 50 mM.

Experiment [4] concerns the target T2, E-selectin (Homo sapiens). Briefly: Inhibition of HL-60 cell adhesion to recombinant human Selectin E at 50 mM; Not active up to 100 mM. The method, boiled down:
as §1

The target in experiment [5] is T4, P-selectin (Homo sapiens). Kind of experiment: Inhibition of HL-60 cell adhesion to recombinant human Selectin P at 50 mM; Not active up to 100 mM. A digest of the protocol:
as §1

In experiment [6] the target is T1, P-selectin. Kind of experiment: Inhibition of HL-60 cell adhesion to recombinant human Selectin P; Not active up to 100 mM. The method, boiled down: as §1

Calls of active or inactive are those of the source. No cut-off for these calls is given here.

As a reminder, the IC50 is the concentration at which inhibition is half-maximal. A word on the inhibition: it is the share of the control response that was lost under treatment. For the molecule `O=C(O)CCCCCNC(=O)[C@]1(O)C[C@@H](O)[C@@H](O)[C@H](O)C1`, the IC50 at P-selectin [1] and at E-selectin (read-out: IC50) was more than 50 mM in each case. For the same molecule, the inhibition in experiment [2] was 31%; in experiment [3], 14%.

For the molecule `O=C(O)[C@H](CO)NC(=O)[C@]1(O)C[C@@H](O)[C@@H](O)[C@H](O)C1`, the results for the IC50 at P-selectin [1] and at E-selectin (read-out: IC50) were 19.5 mM and more than 50 mM, respectively. For the same molecule, the inhibition in experiment [2] is 46%; in experiment [3], 88%.

Consider `CCC(C)[C@H](NC(=O)[C@]1(O)C[C@@H](O)[C@@H](O)[C@H](O)C1)C(=O)O` (some centres not stated), for which the IC50 on P-selectin [1] was 19 mM; on E-selectin (read-out: IC50), more than 50 mM. Besides, the inhibition in experiment [2] stood at 44%; in experiment [3], 92%.

As to `O=C(O)CCCNC(=O)[C@]1(O)C[C@@H](O)[C@@H](O)[C@H](O)C1`, the figures for the IC50 at P-selectin [1] and at E-selectin (read-out: IC50) were 40 mM and more than 50 mM, respectively. The inhibition was determined as 40% in experiment [2] and 83% in experiment [3].

For `O=C(O)[C@]1(O)C[C@@H](O)[C@@H](O)[C@H](O)C1` [QUINIC ACID], the inhibition entry in experiment [4] and in experiment [5] was “inactive” throughout. In addition, the IC50 entry on P-selectin [6] and on E-selectin (hl-60) was “Not Active” throughout.

Take `O=C(O)CC[C@H](NC(=O)[C@]1(O)C[C@@H](O)[C@@H](O)[C@H](O)C1)C(=O)O`: the results for the IC50 at P-selectin [1] and on E-selectin (read-out: IC50) were 21 mM and more than 50 mM, respectively. For the same molecule, the inhibition in experiment [2] worked out at 43%; in experiment [3], 86%.

`C[C@H](NC(=O)[C@]1(O)C[C@@H](O)[C@@H](O)[C@H](O)C1)C(=O)O`: the half-inhibitory concentration (IC50) on P-selectin [1] and on E-selectin (read-out: IC50) was more than 50 mM each time. Also, the inhibition stood at 30% in experiment [2] and 8% in experiment [3].

In the case of `O=C(O)CNC(=O)[C@]1(O)C[C@@H](O)[C@@H](O)[C@H](O)C1`, the IC50 at P-selectin [1] and on E-selectin (read-out: IC50) was more than 50 mM in each case. Also, the inhibition in experiment [2] and in experiment [3] was 38% each time.

Values taken from ChEMBL document CHEMBL1139646, “Sialyl Lewis(x) analogs based on a quinic acid scaffold as the fucose mimic” (Bioorg Med Chem Lett, 2005).
